ChEMBL document CHEMBL3244146, “Pyranenamines: a new series of antiallergic compounds” (1979)

Tests used:
Lung [1] = assay: Antiallergic activity in passively sensitized albino rat lungs assessed as inhibition of antigen-induced histamine release at 1 x 10^-8 M by fluorometric analysis relative to control; format: functional
How it was run: (§1)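 Fragmented lung from adult male Charles River albino rats, passively sensitized, then antigen-challenged with compound present; released histamine measured fluorometrically; inhibition reported relative to control, with replicate count given as number of separate lung preparations.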

Lung [2] = assay: Antiallergic activity in passively sensitized albino rat lungs assessed as inhibition of antigen-induced histamine release at 1 x 10^-6 M by fluorometric analysis relative to control; format: functional; how it was run: as §1
Lung [3] = assay: Antiallergic activity in passively sensitized albino rat lungs assessed as inhibition of antigen-induced histamine release at 1 x 10^-7 M by fluorometric analysis relative to control; format: functional; how it was run: as §1
Lung [4] = assay: Antiallergic activity in passively sensitized albino rat lungs assessed as inhibition of antigen-induced histamine release at 1 x 10^-5 M by fluorometric analysis relative to control; format: functional; how it was run: as §1
Rattus norvegicus [5] = assay: Antiallergic activity in iv dosed rat assessed as inhibition of egg albumin-induced passive cutaneous anaphylaxis treated for 30 secs followed by egg albumin-challenge measured after 30 mins; format: functional; conditions: 0.5 h, read-out: ID50 (the source's name)
Rattus norvegicus [6] = assay: Antiallergic activity in po dosed rat assessed as inhibition of egg albumin-induced passive cutaneous anaphylaxis treated for 15 mins followed by egg albumin-challenge measured after 30 mins; format: functional; conditions: read-out: ID50 (the source's name)
How it was run: (§2)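 Oral PCA in rats: intradermal antiserum at four back sites (dose giving ~12×12 mm wheal), compound po 48 h later, 15 min before iv challenge with 0.5 mL saline containing 5 mg Evans blue plus 5 mg egg albumin; skin bluing read 30 min after challenge on two axes per wheal; six rats per dose versus ≥6 vehicle controls; percent inhibition from mean wheal size, one-sided t test.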

Lung [7] = assay: Antiallergic activity in passively sensitized albino rat lungs assessed as inhibition of antigen-induced histamine release at 6.6 x 10^-6 M by fluorometric analysis relative to control; format: functional; how it was run: as §1
[8] = Antiallergic activity in passively sensitized rhesus monkey lungs assessed as inhibition of antigen-induced slow reacting substance of anaphylaxis release at 1.6 x 10^-4 M relative to control; format: functional, Macaca mulatta, Lung
How it was run: (§3)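 Passively sensitized fragmented lung from a young adult male rhesus monkey, challenged with IgE-antihuman IgE; histamine release measured fluorometrically and SRS-A estimated by guinea pig ileum bioassay; inhibition relative to control; replicates given as number of separate lung preparations.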

Lung [9] = assay: Antiallergic activity in passively sensitized albino rat lungs assessed as inhibition of antigen-induced histamine release at 1.6 x 10^-4 M by fluorometric analysis relative to control; format: functional; how it was run: as §1
[10] = Antiallergic activity in passively sensitized rhesus monkey lungs assessed as inhibition of antigen-induced slow reacting substance of anaphylaxis release at 6.6 x 10^-6 M relative to control; format: functional, Macaca mulatta, Lung; how it was run: as §3
[11] = Antiallergic activity in passively sensitized rhesus monkey lungs assessed as inhibition of antigen-induced histamine release at 6.6 x 10^-6 M by fluorometric analysis relative to control; format: functional, Macaca mulatta, Lung; how it was run: as §3
[12] = Antiallergic activity in passively sensitized rhesus monkey lungs assessed as inhibition of antigen-induced histamine release at 3.3 x 10^-5 M by fluorometric analysis relative to control; format: functional, Macaca mulatta, Lung; how it was run: as §3
[13] = Antiallergic activity in passively sensitized rhesus monkey lungs assessed as inhibition of antigen-induced histamine release at 1.6 x 10^-4 M by fluorometric analysis relative to control; format: functional, Macaca mulatta, Lung; how it was run: as §3
Lung [14] = assay: Antiallergic activity in passively sensitized albino rat lungs assessed as inhibition of antigen-induced histamine release at 6.6 x 10^-7 M by fluorometric analysis relative to control; format: functional; how it was run: as §1
[15] = Antiallergic activity in passively sensitized rhesus monkey lungs assessed as inhibition of antigen-induced slow reacting substance of anaphylaxis release at 3.3 x 10^-5 M relative to control; format: functional, Macaca mulatta, Lung; how it was run: as §3
Rattus norvegicus [16] = assay: Antiallergic activity in rat assessed as inhibition of egg albumin-induced passive cutaneous anaphylaxis at 100 mg/kg, iv treated for 30 secs followed by egg albumin-challenge measured after 30 mins relative to control; format: functional; conditions: 0.5 h
Rattus norvegicus [17] = assay: Antiallergic activity in rat assessed as inhibition of egg albumin-induced passive cutaneous anaphylaxis at 0.25 mg/kg, iv treated for 30 secs followed by egg albumin-challenge measured after 30 mins relative to control; format: functional; conditions: 0.5 h
Rattus norvegicus [18] = assay: Antiallergic activity in rat assessed as inhibition of egg albumin-induced passive cutaneous anaphylaxis at 25 mg/kg, po treated for 15 mins followed by egg albumin-challenge measured after 30 mins relative to control; format: functional; how it was run: as §2
Rattus norvegicus [19] = assay: Antiallergic activity in rat assessed as inhibition of egg albumin-induced passive cutaneous anaphylaxis at 0.5 mg/kg, iv treated for 30 secs followed by egg albumin-challenge measured after 30 mins relative to control; format: functional; conditions: 0.5 h
Rattus norvegicus [20] = assay: Antiallergic activity in rat assessed as inhibition of egg albumin-induced passive cutaneous anaphylaxis at 50 mg/kg, po treated for 15 mins followed by egg albumin-challenge measured after 30 mins relative to control; format: functional; how it was run: as §2
[21] = Antiallergic activity in passively sensitized rhesus monkey lungs assessed as inhibition of antigen-induced histamine release at 5 x 10^-5 M by fluorometric analysis relative to control; format: functional, Macaca mulatta, Lung; how it was run: as §3
Rattus norvegicus [22] = assay: Ratio of antiallergic activity in iv dosed rat to antiallergic activity in po dosed rat; format: functional
[23] = Antiallergic activity in passively sensitized rhesus monkey lungs assessed as inhibition of antigen-induced histamine release at 1 x 10^-5 M by fluorometric analysis relative to control; format: functional, Macaca mulatta, Lung; how it was run: as §3
[24] = Antiallergic activity in passively sensitized rhesus monkey lungs assessed as inhibition of antigen-induced slow reacting substance of anaphylaxis release at 1 x 10^-4 M relative to control; format: functional, Macaca mulatta, Lung; how it was run: as §3
[25] = Antiallergic activity in passively sensitized rhesus monkey lungs assessed as inhibition of antigen-induced histamine release by fluorometric analysis; format: functional, Macaca mulatta, Lung; how it was run: as §3
[26] = Antiallergic activity in passively sensitized rhesus monkey lungs assessed as inhibition of antigen-induced slow reacting substance of anaphylaxis release at 1 x 10^-5 M relative to control; format: functional, Macaca mulatta, Lung; how it was run: as §3
[27] = Antiallergic activity in passively sensitized rhesus monkey lungs assessed as inhibition of antigen-induced slow reacting substance of anaphylaxis release at 5 x 10^-5 M relative to control; format: functional, Macaca mulatta, Lung; how it was run: as §3
[28] = Antiallergic activity in passively sensitized rhesus monkey lungs assessed as inhibition of antigen-induced slow reacting substance of anaphylaxis release; format: functional, Macaca mulatta, Lung; how it was run: as §3
[29] = Antiallergic activity in passively sensitized rhesus monkey lungs assessed as inhibition of antigen-induced histamine release at 1 x 10^-4 M by fluorometric analysis relative to control; format: functional, Macaca mulatta, Lung; how it was run: as §3
[30] = Antiallergic activity in passively sensitized rhesus monkey lungs assessed as inhibition of antigen-induced histamine release at 1 x 10^-6 M by fluorometric analysis relative to control; format: functional, Macaca mulatta, Lung; how it was run: as §3
[31] = Antiallergic activity in passively sensitized rhesus monkey lungs assessed as inhibition of antigen-induced slow reacting substance of anaphylaxis release at 1 x 10^-6 M relative to control; format: functional, Macaca mulatta, Lung; how it was run: as §3
Rattus norvegicus [32] = assay: Antiallergic activity in rat assessed as inhibition of egg albumin-induced passive cutaneous anaphylaxis at 0.7 mg/kg, iv treated for 30 secs followed by egg albumin-challenge measured after 30 mins relative to control; format: functional; conditions: 0.5 h

SMILES: CCC(=O)Nc1cc(N/C(C)=C2\C(=O)OC(=O)C(C(C)=O)=C2O)ccc1O
- inhibition (INH) (Lung [1]): 41%
- inhibition (INH) (Lung [2]): 66%
- inhibition (INH) (Lung [3]): 70%
- inhibition (INH) (Lung [4]): 65%
- ED50 (Rattus norvegicus [5]): 0.4 mg/kg
- ED50 (Rattus norvegicus [6]): 0.6 mg/kg

SMILES: CC(=O)C1=C(O)/C(=C(\C)Nc2ccc(O)cc2)C(=O)OC1=O
- inhibition (INH) (Lung [7]): 44%
- inhibition (INH) [8]: 51%
- inhibition (INH) (Lung [9]): 45%
- inhibition (INH) [10]: 8.6%
- inhibition (INH) [11]: 18%
- inhibition (INH) [12]: 50%
- inhibition (INH) [13]: 59%
- ED50 (Rattus norvegicus [5]): 1.3 mg/kg
- inhibition (INH) (Lung [14]): 34%
- ED50 (Rattus norvegicus [6]): 29 mg/kg
- inhibition (INH) [15]: 33%

SMILES: CC(=O)C1=C(O)/C(=C(\C)Nc2ccc(N(C)C)cc2)C(=O)OC1=O
- inhibition in vivo at 100 mg/kg (Rattus norvegicus [16]): 11%

SMILES: CC(=O)Nc1cccc(N/C(C)=C2\C(=O)OC(=O)C(C(C)=O)=C2O)c1
- inhibition in vivo at 0.25 mg/kg (Rattus norvegicus [17]): 65%
- inhibition in vivo at 25 mg/kg (Rattus norvegicus [18]): 53%

SMILES: CC(=O)C1=C(O)/C(=C(\C)Nc2ccc(NC(=O)C(C)C)cc2)C(=O)OC1=O
- inhibition in vivo at 0.5 mg/kg (Rattus norvegicus [19]): 64%
- inhibition in vivo at 25 mg/kg (Rattus norvegicus [18]): 4%
- inhibition (INH) (Lung [2]): 60%
- inhibition (INH) (Lung [4]): 92%

SMILES: CC(=O)Nc1cc(NC(C)=O)cc(N/C(C)=C2\C(=O)OC(=O)C(C(C)=O)=C2O)c1
- inhibition in vivo at 50 mg/kg (Rattus norvegicus [20]): -1%
- ED50 (Rattus norvegicus [5]): 0.01 mg/kg

SMILES: CC(=O)C1=C(O)/C(=C(\C)Nc2ccc(O)c(N)c2)C(=O)OC1=O.Cl
- inhibition (INH) [21]: 49%
- Ratio (Rattus norvegicus [22]): 1
- inhibition (INH) [23]: 22%
- inhibition (INH) (Lung [1]): 26%
- inhibition (INH) [24]: 56%
- ID30 [25]: 1.3 ×10⁻⁵ M
- inhibition (INH) [26]: 1%
- inhibition (INH) [27]: 40%
- ID30 [28]: 3.3 ×10⁻⁵ M
- inhibition (INH) (Lung [2]): 61%
- inhibition (INH) [29]: 66%
- inhibition (INH) (Lung [3]): 42%
- inhibition (INH) [30]: 4%
- inhibition (INH) (Lung [4]): 47%
- inhibition (INH) [31]: -24%
- inhibition in vivo at 0.7 mg/kg (Rattus norvegicus [32]): 50%
- ED50 (Rattus norvegicus [6]): 0.8 mg/kg
